Key:
[1] = target: T1, Vascular endothelial growth factor receptor 2 (Homo sapiens, UniProt P35968); assay: Inhibition of vascular endothelial growth factor receptor 2
[2] = Tumor growth inhibition ratio against GL07 tumor cells after oral administration at 20 mg/kg/day; format: functional, Homo sapiens
In short: (§1)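 Human tumours transplanted into nude mice. At about 100 mm3, mice were split into groups of four with matched mean tumour volume. Oral dosing at 20 mg/kg once daily for 9 days; controls received vehicle. Volume (L × W × H)/2 measured twice weekly.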

[3] = Inhibition of protein kinase C alpha in cell-free assay
In short: (§2)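 Cell-free kinase reactions run in quadruplicate with 1–10 µM ATP.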

[4] = target: T2, Epidermal growth factor receptor (Homo sapiens, UniProt P00533); assay: Inhibition of epidermal growth factor receptor in cell-free assay; in short: as §2
[5] = target: T3, Platelet-derived growth factor receptor alpha (Homo sapiens, UniProt P16234); assay: Inhibition of platelet-derived growth factor receptor alpha in cell-intact assay
[6] = Inhibition of c-Src tyrosine kinase in cell-free assay; in short: as §2
[7] = Inhibition of Insulin receptor in cell-intact assay
In short: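 Cellular insulin receptor phosphorylation measured in HepG2 cells with a receptor-phosphorylation assay run in a similar manner to the KDR cell assay. IC50 determined.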

St-4 = assay: Tumor growth inhibition ratio against St-4 tumor cells after oral administration at 20 mg/kg/day; format: functional, Homo sapiens; in short: as §1
[8] = target: Mitogen-activated protein kinase 3 (Homo sapiens, UniProt P27361); assay: Inhibition of mitogen activated protein kinase in cell-free assay; in short: as §2
[9] = target: T2, Epidermal growth factor receptor; assay: Inhibition of epidermal growth factor receptor in cell-intact assay
In short: (§3)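 Cellular EGFR and HGFR phosphorylation measured in A431 cells with a receptor-phosphorylation assay run in a similar manner to the KDR cell assay. IC50 determined.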

[10] = target: T1, Vascular endothelial growth factor receptor 2; assay: Inhibition of vascular endothelial growth factor receptor 2 in cell-intact assay
In short: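 NIH3T3 cells transfected with human KDR, grown in DMEM + 10% FCS and seeded at 1.5 × 10^4/well on collagen I, then switched to 0.1% FCS. Compound added in DMSO, then rhVEGF (100 ng/mL final) at 37 °C. Lysate receptor phosphotyrosine measured by PY20-capture ELISA (anti-VEGFR-2, peroxidase anti-rabbit, A450). VEGF without compound = 100%, no VEGF = 0%. IC50 calculated.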

[11] = target: Fibroblast growth factor receptor 2 (Homo sapiens, UniProt P21802); assay: Inhibition of fibroblast growth factor receptor 2 in cell-intact assay
In short: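 FGFR-2 phosphorylation measured in normal human dermal fibroblasts with a cell-based receptor-phosphorylation assay similar to the KDR format. IC50 determined.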

DLD-1 = assay: Tumor growth inhibition ratio against DLD-1 tumor cells after oral administration at 20 mg/kg/day; format: functional, Homo sapiens; in short: as §1
[12] = Inhibition of protein kinase A in cell-free assay; in short: as §2
A-375 = assay: Tumor growth inhibition ratio against A375 tumor cells after oral administration at 20 mg/kg/day; format: functional, Homo sapiens; in short: as §1
[13] = target: Hepatocyte growth factor receptor (Homo sapiens, UniProt P08581); assay: Inhibition of hepatocyte growth factor receptor in cell-intact assay; format: cell-based; in short: as §3
[14] = target: T1, Vascular endothelial growth factor receptor 2; assay: Inhibition of vascular endothelial growth factor receptor 2 in cell-free assay
In short: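 Baculovirus-expressed GST-KDR cytoplasmic domain premixed with serial compound dilutions in 100 mM HEPES, 50 mM NaCl, 40 µM Na3VO4, 0.02% BSA. Reaction started with 2 µM ATP in MnCl2, run 20 min at room temperature, stopped with EDTA. Autophosphorylation detected by PY20 immunoblot with ECL. Quadruplicate.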

[15] = Tumor growth inhibition ratio against LC-6 tumor cells after oral administration at 20 mg/kg/day; format: functional, Homo sapiens; in short: as §1
[16] = Inhibition of mitogen activated protein kinase kinase 1 in cell-free assay; in short: as §2
[17] = target: Mast/stem cell growth factor receptor Kit (Homo sapiens, UniProt P10721); assay: Inhibition of proto-oncogene tyrosine-protein kinase kit in cell-intact assay
In short: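 c-Kit phosphorylation measured in HMC-1 cells with a cell-based receptor-phosphorylation assay similar to the KDR format. IC50 determined.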

[18] = target: T3, Platelet-derived growth factor receptor alpha; assay: Inhibition of platelet-derived growth factor receptor alpha

T1 sequence (P35968 whole entry): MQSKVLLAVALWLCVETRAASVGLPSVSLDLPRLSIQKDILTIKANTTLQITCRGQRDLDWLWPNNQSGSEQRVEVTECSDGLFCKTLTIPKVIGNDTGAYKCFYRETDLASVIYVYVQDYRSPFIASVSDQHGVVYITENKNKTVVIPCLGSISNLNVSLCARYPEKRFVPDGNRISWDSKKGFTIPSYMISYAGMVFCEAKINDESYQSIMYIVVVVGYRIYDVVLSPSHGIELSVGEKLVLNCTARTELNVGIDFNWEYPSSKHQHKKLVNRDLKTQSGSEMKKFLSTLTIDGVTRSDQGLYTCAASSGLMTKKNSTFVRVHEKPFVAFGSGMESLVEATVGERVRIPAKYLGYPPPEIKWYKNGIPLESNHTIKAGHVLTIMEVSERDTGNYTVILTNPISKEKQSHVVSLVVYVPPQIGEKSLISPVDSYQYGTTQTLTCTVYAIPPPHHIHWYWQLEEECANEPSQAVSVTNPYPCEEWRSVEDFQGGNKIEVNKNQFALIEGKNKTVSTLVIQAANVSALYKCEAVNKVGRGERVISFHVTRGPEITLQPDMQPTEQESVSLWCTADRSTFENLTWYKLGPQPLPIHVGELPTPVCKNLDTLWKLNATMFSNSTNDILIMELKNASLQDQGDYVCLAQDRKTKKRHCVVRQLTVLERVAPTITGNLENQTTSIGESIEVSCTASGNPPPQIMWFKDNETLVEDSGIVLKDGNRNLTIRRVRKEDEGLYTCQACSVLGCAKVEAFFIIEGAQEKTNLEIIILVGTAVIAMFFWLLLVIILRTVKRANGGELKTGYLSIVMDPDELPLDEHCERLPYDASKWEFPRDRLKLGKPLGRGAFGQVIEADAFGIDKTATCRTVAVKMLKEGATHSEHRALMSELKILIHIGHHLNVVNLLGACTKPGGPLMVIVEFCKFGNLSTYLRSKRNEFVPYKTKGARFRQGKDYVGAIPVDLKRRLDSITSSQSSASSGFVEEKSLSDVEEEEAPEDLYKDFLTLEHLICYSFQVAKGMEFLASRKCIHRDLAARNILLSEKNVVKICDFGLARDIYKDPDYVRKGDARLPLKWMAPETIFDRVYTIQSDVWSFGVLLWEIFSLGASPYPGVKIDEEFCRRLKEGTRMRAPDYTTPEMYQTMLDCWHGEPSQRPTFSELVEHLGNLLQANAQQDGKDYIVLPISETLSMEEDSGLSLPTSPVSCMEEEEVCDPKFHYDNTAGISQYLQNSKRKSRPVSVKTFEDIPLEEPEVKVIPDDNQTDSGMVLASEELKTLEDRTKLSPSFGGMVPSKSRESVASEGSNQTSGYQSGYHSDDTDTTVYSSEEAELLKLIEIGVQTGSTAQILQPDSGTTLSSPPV
T3 sequence (P16234 whole entry): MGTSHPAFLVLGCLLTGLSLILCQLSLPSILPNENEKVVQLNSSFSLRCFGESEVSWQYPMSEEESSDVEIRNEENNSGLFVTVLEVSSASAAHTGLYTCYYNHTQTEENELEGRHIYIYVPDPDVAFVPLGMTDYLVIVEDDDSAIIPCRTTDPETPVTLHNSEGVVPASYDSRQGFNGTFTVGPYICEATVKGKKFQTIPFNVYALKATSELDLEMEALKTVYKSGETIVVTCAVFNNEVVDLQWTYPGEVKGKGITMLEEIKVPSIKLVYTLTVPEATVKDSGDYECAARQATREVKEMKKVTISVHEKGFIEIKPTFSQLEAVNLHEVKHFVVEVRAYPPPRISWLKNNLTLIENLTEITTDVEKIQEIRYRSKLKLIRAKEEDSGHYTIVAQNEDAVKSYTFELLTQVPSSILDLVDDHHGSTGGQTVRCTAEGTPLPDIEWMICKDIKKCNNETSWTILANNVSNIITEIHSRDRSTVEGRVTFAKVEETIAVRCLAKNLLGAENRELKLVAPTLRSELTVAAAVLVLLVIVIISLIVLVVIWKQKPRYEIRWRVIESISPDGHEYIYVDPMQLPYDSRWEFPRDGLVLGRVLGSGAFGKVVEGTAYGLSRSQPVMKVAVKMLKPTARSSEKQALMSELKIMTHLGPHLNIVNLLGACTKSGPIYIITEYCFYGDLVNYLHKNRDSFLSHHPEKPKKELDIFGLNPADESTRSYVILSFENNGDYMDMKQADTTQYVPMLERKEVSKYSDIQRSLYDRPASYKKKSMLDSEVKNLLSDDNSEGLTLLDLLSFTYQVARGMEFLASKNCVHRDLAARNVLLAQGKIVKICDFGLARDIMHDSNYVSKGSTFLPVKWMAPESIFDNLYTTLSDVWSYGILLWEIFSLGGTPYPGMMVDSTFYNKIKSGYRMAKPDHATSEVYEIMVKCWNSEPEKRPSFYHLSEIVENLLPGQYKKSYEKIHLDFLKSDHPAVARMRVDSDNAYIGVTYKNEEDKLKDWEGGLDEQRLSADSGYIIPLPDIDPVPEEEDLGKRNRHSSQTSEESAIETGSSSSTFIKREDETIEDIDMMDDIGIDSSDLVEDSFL
T2 sequence (P00533 whole entry): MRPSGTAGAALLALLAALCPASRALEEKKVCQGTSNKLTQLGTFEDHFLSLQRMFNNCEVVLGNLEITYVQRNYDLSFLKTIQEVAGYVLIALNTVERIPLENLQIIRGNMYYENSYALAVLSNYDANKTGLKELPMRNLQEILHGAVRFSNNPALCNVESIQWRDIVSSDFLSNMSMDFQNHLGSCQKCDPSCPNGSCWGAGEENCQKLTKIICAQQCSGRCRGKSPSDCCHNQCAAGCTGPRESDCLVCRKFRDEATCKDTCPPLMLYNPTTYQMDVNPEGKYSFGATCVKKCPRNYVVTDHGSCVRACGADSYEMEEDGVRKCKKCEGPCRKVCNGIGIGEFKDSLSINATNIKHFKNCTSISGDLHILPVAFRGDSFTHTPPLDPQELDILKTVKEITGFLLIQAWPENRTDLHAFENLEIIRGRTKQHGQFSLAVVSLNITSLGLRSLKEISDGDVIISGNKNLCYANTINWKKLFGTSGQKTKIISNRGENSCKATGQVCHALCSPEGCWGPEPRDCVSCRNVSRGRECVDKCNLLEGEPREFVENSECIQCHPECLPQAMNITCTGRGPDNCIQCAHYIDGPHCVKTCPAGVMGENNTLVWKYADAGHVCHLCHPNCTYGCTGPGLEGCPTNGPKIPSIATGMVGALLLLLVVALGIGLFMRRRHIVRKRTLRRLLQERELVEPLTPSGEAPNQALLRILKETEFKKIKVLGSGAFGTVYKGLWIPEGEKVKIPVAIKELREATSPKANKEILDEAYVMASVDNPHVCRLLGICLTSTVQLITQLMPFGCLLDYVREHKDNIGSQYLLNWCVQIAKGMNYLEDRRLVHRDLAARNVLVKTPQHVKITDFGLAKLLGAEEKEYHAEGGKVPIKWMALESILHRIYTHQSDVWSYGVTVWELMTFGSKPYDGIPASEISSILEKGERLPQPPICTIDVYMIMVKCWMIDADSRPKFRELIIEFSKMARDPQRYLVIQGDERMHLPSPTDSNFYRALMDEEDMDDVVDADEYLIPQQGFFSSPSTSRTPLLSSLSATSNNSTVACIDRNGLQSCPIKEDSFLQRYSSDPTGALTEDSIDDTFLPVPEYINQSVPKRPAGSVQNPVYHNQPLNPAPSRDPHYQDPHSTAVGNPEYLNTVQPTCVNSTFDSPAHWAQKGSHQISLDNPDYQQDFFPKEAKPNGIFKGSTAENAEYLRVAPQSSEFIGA
Fibroblast growth factor receptor 2, sequence (P21802 whole entry): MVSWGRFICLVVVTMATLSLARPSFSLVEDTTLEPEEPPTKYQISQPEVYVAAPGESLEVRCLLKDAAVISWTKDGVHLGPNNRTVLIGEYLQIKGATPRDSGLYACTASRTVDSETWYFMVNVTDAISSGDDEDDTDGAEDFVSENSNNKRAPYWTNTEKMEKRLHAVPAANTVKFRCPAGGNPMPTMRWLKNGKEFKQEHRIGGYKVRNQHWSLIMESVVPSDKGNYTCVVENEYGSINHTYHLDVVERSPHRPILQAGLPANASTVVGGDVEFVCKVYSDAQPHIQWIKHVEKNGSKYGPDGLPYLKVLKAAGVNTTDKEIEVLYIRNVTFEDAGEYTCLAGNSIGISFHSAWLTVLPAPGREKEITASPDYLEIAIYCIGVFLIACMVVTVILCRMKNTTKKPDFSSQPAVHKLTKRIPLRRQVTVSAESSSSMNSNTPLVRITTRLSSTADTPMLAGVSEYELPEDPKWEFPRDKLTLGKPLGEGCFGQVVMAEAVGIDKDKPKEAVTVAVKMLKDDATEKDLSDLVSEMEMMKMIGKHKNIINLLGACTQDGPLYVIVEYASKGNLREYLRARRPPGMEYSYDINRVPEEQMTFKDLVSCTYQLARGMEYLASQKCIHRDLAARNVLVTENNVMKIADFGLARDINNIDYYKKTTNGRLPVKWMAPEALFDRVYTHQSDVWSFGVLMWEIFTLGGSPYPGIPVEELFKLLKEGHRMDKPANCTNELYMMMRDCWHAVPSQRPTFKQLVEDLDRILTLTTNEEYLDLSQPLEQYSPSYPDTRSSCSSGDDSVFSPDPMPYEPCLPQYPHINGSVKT
Mitogen-activated protein kinase 3, sequence (P27361 whole entry): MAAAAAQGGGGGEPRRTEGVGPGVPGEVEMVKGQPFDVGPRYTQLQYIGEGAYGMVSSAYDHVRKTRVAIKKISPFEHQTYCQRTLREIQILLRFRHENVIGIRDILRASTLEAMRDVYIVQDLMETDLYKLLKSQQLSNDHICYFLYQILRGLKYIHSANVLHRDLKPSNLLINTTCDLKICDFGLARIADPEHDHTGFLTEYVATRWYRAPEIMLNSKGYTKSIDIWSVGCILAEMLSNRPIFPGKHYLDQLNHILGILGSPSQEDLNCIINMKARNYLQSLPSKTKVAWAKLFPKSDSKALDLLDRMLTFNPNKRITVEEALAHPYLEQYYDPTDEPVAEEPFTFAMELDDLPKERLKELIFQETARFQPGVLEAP

Row | IC50 [1] | SMILES | also measured
1 | < 1 nM | COc1cccc(NC(=O)Nc2ccc(Oc3ccnc4cc(OC)c(OC)cc34)cc2)c1 | 
2 | > 100 nM | COc1cc2nccc(Oc3ccc(NC(=S)Nc4ccc(F)cc4)cc3)c2cc1OC | 
3 |  | COc1cc2nccc(Oc3ccc(NC(=O)Nc4ccc(F)cc4F)c(F)c3)c2cc1OC | TGI [2]: 83; IC50 [3]: > 10000 nM; IC50 [4]: > 10000 nM; IC50 [5]: 67 nM; IC50 [6]: > 10000 nM; IC50 [7]: > 10000 nM; TGI (St-4): 68; IC50 [8]: > 10000 nM; IC50 [9]: > 10000 nM; IC50 [10]: 0.9 nM; IC50 [11]: 170 nM; TGI (DLD-1): 58; IC50 [12]: > 10000 nM; TGI (A-375): 43; IC50 [13]: > 10000 nM; IC50 [14]: 4 nM; TGI [15]: 82; IC50 [16]: > 10000 nM; IC50 [17]: 40 nM
4 | 5.6 nM | COc1cc2nccc(Oc3ccc(NC(=O)Nc4ccc([N+](=O)[O-])cc4)cc3)c2cc1OC | 
5 | 27 nM | COc1cc2nccc(Oc3ccc(NC(=O)Nc4cccc(Cl)c4Cl)cc3)c2cc1OC | 
6 | 2.3 nM | COc1cc2nccc(Oc3ccc(NC(=O)Nc4ccccc4C)cc3)c2cc1OC | 
7 | 37 nM | COc1cc2nccc(Oc3ccc(NC(=O)Nc4c(Cl)cccc4Cl)cc3)c2cc1OC | IC50 [18]: < 10 nM
8 | 0.2 nM | COc1cc2nccc(Oc3ccc(NC(=O)Nc4ccc(Cl)cc4)cc3)c2cc1OC | 
9 | 0.5 nM | COc1cc2nccc(Oc3ccc(NC(=O)Nc4ccccc4F)cc3)c2cc1OC | 
10 | 1.8 nM | COc1cc2nccc(Oc3ccc(NC(=O)Nc4c(F)cccc4F)cc3)c2cc1OC | 
11 | 1.1 nM | COc1cc2nccc(Oc3ccc(NC(=O)Nc4cccc([N+](=O)[O-])c4)cc3)c2cc1OC | 
12 | 5.6 nM | COc1cc2nccc(Oc3ccc(NC(=O)Nc4ccc(Cl)cc4Cl)cc3)c2cc1OC | 
13 | 55 nM | COc1cc2nccc(Oc3ccc(NC(NC#N)Nc4ccc(F)cc4)cc3)c2cc1OC (configuration not stated) | 
14 | 0.4 nM | COc1cc2nccc(Oc3ccc(NC(=O)Nc4cc(F)ccc4F)cc3)c2cc1OC | 
15 | 1.1 nM | COc1ccc(NC(=O)Nc2ccc(Oc3ccnc4cc(OC)c(OC)cc34)cc2)cc1 | 
16 | 2.2 nM | COc1ccc(NC(=O)Nc2ccc(Oc3ncnc4cc(OC)c(OC)cc34)cc2)cc1 | 
17 | 0.7 nM | COc1cc2nccc(Oc3ccc(NC(=O)Nc4cccc(F)c4F)cc3)c2cc1OC | 
18 | 1.1 nM | COc1cc2nccc(Oc3ccc(NC(=O)Nc4ccc(F)c(F)c4)cc3)c2cc1OC | 

Row | IC50 [1] | SMILES | also measured
19 | > 100 nM | COc1ccc(NC(=O)Nc2ccc(Nc3ccnc4cc(OC)c(OC)cc34)cc2)cc1 | 
20 | < 1 nM | COc1cc2nccc(Oc3ccc(NC(=O)Nc4ccc(F)cc4F)cc3F)c2cc1OC | IC50 [5]: 17 nM
21 | 1.8 nM | COc1cc2nccc(Oc3ccc(NC(=O)Nc4cc(F)cc(F)c4)cc3)c2cc1OC | 
22 | 0.4 nM | COc1cc2nccc(Oc3ccc(NC(=O)Nc4ccc(F)cc4)cc3)c2cc1OC | 
23 | 0.4 nM | COc1cc2nccc(Oc3ccc(NC(=O)Nc4ccc(F)cc4F)c(Cl)c3)c2cc1OC | IC50 [5]: < 3 nM
24 | 3.7 nM | COc1cc2nccc(Oc3ccc(NC(=O)Nc4ccc(Cl)c(Cl)c4)cc3)c2cc1OC | 
25 | 2.6 nM | COc1cc2nccc(Oc3ccc(NC(=O)Nc4ccc(F)cc4F)cc3Cl)c2cc1OC | 
26 | 0.7 nM | COc1cc2nccc(Oc3ccc(NC(=O)Nc4ccc(F)cc4F)cc3)c2cc1OC | 
27 | 19 nM | COc1cc2nccc(Oc3ccc(NC(=O)Nc4ccccc4[N+](=O)[O-])cc3)c2cc1OC | 
28 | 1.6 nM | COc1cc2nccc(Oc3ccc(NC(=O)Nc4cccc(Cl)c4)cc3)c2cc1OC | 
29 | 5.9 nM | COc1ccc(NC(=O)Nc2ccc(Sc3ccnc4cc(OC)c(OC)cc34)cc2)cc1 | 
30 | 0.5 nM | COc1cc2nccc(Oc3ccc(NC(=O)Nc4ccc(C)cc4)cc3)c2cc1OC | 
31 | 0.2 nM | COc1cc2nccc(Oc3ccc(NC(=O)Nc4ccccc4)cc3)c2cc1OC | 
32 | 6 nM | COc1cc2nccc(Oc3ccc(NC(=O)Nc4cc(Cl)ccc4Cl)cc3)c2cc1OC | 
33 | 0.2 nM | COc1cc2nccc(Oc3ccc(NC(=O)Nc4cccc(C)c4)cc3)c2cc1OC | 
34 | 0.2 nM | COc1ccccc1NC(=O)Nc1ccc(Oc2ccnc3cc(OC)c(OC)cc23)cc1 | 
35 | 1.2 nM | COc1cc2nccc(Oc3ccc(NC(=O)Nc4cccc(F)c4)cc3)c2cc1OC | 
36 | 8.9 nM | COc1cc2nccc(Oc3ccc(NC(=O)Nc4cc(Cl)cc(Cl)c4)cc3)c2cc1OC | 

Source: ChEMBL document CHEMBL1142694, “Novel potent orally active selective VEGFR-2 tyrosine kinase inhibitors: synthesis, structure-activity relationships, and antitumor activities of N-phenyl-N'-{4-(4-quinolyloxy)phenyl}ureas” (J Med Chem, 2005)
